The text below walks through data of ChEMBL document CHEMBL4699517 (Bioorg Med Chem Lett, 2020).

Data set [1] addresses Phosphatidylinositol 4,5-bisphosphate 3-kinase catalytic subunit gamma isoform (Homo sapiens) (UniProt P48736). The experiment in a line: Inhibition of PI3Kgamma in human SUDHL-10 cells assessed as inhibition of cell viability at 100 nM after 72 hrs by CellTiter-Glo luminescent assay. The format is cell-based. Conditions: SU-DHL-10. Background: In ATP-based viability assays light output follows the ATP content of the culture.

For data set [2] the target is unchanged. As to the kind of experiment: Inhibition of PI3Kgamma in human LCL-1 cells assessed as inhibition of cell viability at 100 nM after 72 hrs by CellTiter-Glo luminescent assay. In kind it is cell-based.
Data set [3] shares this target. The experiment in a line: Inhibition of PI3Kgamma in human SUDHL-6 cells assessed as inhibition of cell viability at 100 nM after 72 hrs by CellTiter-Glo luminescent assay. The format is cell-based. The settings on record: SU-DHL-6.
Data set [4] has the same target. The experiment in a line: Inhibition of PI3Kgamma in human Raji cells assessed as inhibition of cell viability at 100 nM after 72 hrs by CellTiter-Glo luminescence assay. The format is cell-based.
Data set [5] can be described thus: Toxicity in NOD/SCID mouse assessed as animal survival at 5 mg/kg, ip dosed 3 times per week and measured after 24 days of treatment. In kind it is organism-based. Conditions: in vivo, time 24 day. The essentials:
(§1)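 Six-week-old male NOD/SCID mice, 4 per group, received 5 mg/kg IP every other day, three times per week. Animals were monitored throughout dosing and euthanized after 24 days of treatment. Survival over the dosing period was plotted as a survival curve.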

The target in data set [6] is Phosphatidylinositol 4,5-bisphosphate 3-kinase catalytic subunit gamma isoform (Homo sapiens) (UniProt P48736). The experiment in a line: Inhibition of PI3Kgamma in human RPMI-8226 cells assessed as inhibition of cell viability at 100 nM after 72 hrs by CellTiter-Glo luminescent assay. In kind it is cell-based.
Chain of Phosphatidylinositol 4,5-bisphosphate 3-kinase catalytic subunit gamma isoform (Homo sapiens) (P48736 whole entry, looked up, canonical isoform): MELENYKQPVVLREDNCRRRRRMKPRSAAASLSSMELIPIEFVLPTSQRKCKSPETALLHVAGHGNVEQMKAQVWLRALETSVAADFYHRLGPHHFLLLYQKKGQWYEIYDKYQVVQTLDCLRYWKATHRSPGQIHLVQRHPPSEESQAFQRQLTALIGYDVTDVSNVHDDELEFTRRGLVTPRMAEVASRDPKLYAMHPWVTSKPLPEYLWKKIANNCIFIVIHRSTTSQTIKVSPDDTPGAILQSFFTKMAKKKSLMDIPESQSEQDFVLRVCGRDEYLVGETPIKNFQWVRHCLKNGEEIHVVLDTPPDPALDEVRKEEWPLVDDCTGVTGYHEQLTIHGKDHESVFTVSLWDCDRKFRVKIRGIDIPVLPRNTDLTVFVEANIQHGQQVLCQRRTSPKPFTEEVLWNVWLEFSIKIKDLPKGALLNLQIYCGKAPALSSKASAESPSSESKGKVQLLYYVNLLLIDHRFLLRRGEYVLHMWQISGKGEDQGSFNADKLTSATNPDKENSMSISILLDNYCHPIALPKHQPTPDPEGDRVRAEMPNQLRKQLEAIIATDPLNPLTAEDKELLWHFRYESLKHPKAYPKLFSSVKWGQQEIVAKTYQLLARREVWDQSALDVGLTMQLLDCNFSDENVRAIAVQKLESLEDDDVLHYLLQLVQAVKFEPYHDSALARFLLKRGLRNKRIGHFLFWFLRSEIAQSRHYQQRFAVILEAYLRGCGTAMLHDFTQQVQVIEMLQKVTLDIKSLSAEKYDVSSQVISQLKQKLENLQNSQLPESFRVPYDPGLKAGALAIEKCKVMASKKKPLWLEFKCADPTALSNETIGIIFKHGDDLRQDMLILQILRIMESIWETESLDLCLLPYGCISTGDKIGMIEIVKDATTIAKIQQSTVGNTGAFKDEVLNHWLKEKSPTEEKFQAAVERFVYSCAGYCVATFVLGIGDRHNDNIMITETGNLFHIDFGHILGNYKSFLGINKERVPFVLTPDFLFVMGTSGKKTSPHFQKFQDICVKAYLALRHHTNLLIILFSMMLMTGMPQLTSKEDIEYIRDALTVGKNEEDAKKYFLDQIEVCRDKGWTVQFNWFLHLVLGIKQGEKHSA
Data set [7] is described as follows: Toxicity in NOD/SCID mouse assessed as animal death rate at 5 mg/kg, ip dosed 3 times per week and measured after 24 days of treatment. Conditions: in vivo, time 24 day, read-out: Activity. The format is organism-based. Put shortly:
as §1

The target in data set [8] is Phosphatidylinositol 4,5-bisphosphate 3-kinase catalytic subunit gamma isoform (Homo sapiens) (UniProt P48736). As to the kind of experiment: Inhibition of PI3Kgamma in human MOLT-4 cells assessed as inhibition of cell viability at 100 nM after 72 hrs by CellTiter-Glo luminescent assay. In kind it is cell-based.
Data set [9] is described as follows: Toxicity in NOD/SCID mouse assessed as animal survival at 10 mg/kg, ip dosed 3 times per week and measured after 24 days of treatment. The format is organism-based. The settings on record: in vivo, time 24 day.
Data set [10] can be described thus: Toxicity in NOD/SCID mouse assessed as animal survival at 5 to 10 mg/kg, ip dosed 3 times per week and measured at >3 weeks of treatment. Conditions: in vivo, 504 h, dose 5-10 mg/kg. The format is organism-based.

Calls of active or inactive are those of the source. No cut-off for these calls is given here.

Take `COC(=O)[C@@]12OC[C@]34[C@H]([C@@H](O)[C@@H]1O)[C@@]1(C)CC(=O)C(O)=C(C)[C@@H]1C[C@H]3OC(=O)[C@H](OC(=O)C=C(C)C)[C@@H]24`: the inhibition result in [1], in [2], in [3], in [4], in data set [6] and in [8] was “Active” each time. The survival at 576 h is 75% in data set [5] and 25% in [9]. In [7], the mortality at 576 h came out at 25%.
Consider `COC(=O)[C@@]12OC[C@]34[C@H]([C@@H](O)[C@@H]1O)[C@@]1(C)CC(=O)C(OC(=O)CNC(=O)OC(C)(C)C)=C(C)[C@@H]1C[C@H]3OC(=O)[C@H](OC(=O)C=C(C)C)[C@@H]24`, for which the inhibition result in data set [4] is “Active”. The survival at 576 h in data set [5] was determined as 50%; in data set [9], 0%.
`COC(=O)[C@@]12OC[C@]34[C@H]([C@@H](O)[C@@H]1O)[C@@]1(C)CC(=O)C(OC(=O)CNC(=O)CNC(=O)CN)=C(C)[C@@H]1C[C@H]3OC(=O)[C@H](OC(=O)C=C(C)C)[C@@H]24`: the inhibition entry in data set [1], in data set [2], in [3], in data set [4], in [6] and in data set [8] was “Active” each time.
For the compound `COC(=O)[C@@]12OC[C@]34[C@H]([C@@H](O)[C@@H]1O)[C@@]1(C)CC(=O)C(OC(=O)C[C@H](C)NC(=O)C[C@H](C)N)=C(C)[C@@H]1C[C@H]3OC(=O)[C@H](OC(=O)C=C(C)C)[C@@H]24`, the inhibition entry in data set [1], in data set [2], in [3], in data set [4], in data set [6] and in data set [8] was “Active” throughout.
As to `COC(=O)[C@@]12OC[C@]34[C@H]([C@@H](O)[C@@H]1O)[C@@]1(C)CC(=O)C(OC(=O)C[C@H](C)N)=C(C)[C@@H]1C[C@H]3OC(=O)[C@H](OC(=O)C=C(C)C)[C@@H]24`, the Activity result in [10] is “Non-Toxic”. For the same compound, the inhibition result in data set [4] was “Active”. For the same compound, the survival at 576 h in [5] is 100%.
Turning to `COC(=O)[C@@]12OC[C@]34[C@H]([C@@H](O)[C@@H]1O)[C@@]1(C)CC(=O)C(OC(=O)[C@@H]5CC(F)(F)CN5)=C(C)[C@@H]1C[C@H]3OC(=O)[C@H](OC(=O)C=C(C)C)[C@@H]24`, the inhibition entry in data set [1], in [2], in data set [3], in data set [4], in [6] and in data set [8] was “Active” throughout.
For `COC(=O)[C@@]12OC[C@]34[C@H]([C@@H](O)[C@@H]1O)[C@@]1(C)CC(=O)C(OC(=O)[C@H](C)NC(=O)[C@H](C)N)=C(C)[C@@H]1C[C@H]3OC(=O)[C@H](OC(=O)C=C(C)C)[C@@H]24`, the inhibition entry in [1], in data set [2], in data set [3], in [4], in data set [6] and in [8] was “inactive” each time.
Regarding `COC(=O)[C@@]12OC[C@]34[C@H]([C@@H](O)[C@@H]1O)[C@@]1(C)CC(=O)C(OC(=O)[C@H]5CCCN5)=C(C)[C@@H]1C[C@H]3OC(=O)[C@H](OC(=O)C=C(C)C)[C@@H]24`, the inhibition result in [1], in [2], in [3], in data set [4], in data set [6] and in data set [8] was “Active” each time.
Regarding `COC(=O)[C@@]12OC[C@]34[C@H]([C@@H](O)[C@@H]1O)[C@@]1(C)CC(=O)C(OCC(=O)NCCN)=C(C)[C@@H]1C[C@H]3OC(=O)[C@H](OC(=O)C=C(C)C)[C@@H]24`, the inhibition entry in data set [1], in data set [2], in [3], in data set [4], in [6] and in [8] was “Active” each time.
Turning to `COC(=O)[C@@]12OC[C@]34[C@H]([C@@H](O)[C@@H]1O)[C@@]1(C)CC(=O)C(OC(=O)[C@@H](C)N)=C(C)[C@@H]1C[C@H]3OC(=O)[C@H](OC(=O)C=C(C)C)[C@@H]24`, the inhibition entry in data set [1], in [2], in [3], in [4], in data set [6] and in data set [8] was “Active” throughout.
As for `COC(=O)[C@@]12OC[C@]34[C@H]([C@@H](O)[C@@H]1O)[C@@]1(C)CC(=O)C(OC(=O)C[C@@H](C)N)=C(C)[C@@H]1C[C@H]3OC(=O)[C@H](OC(=O)C=C(C)C)[C@@H]24`, the inhibition entry in [1], in data set [2], in data set [3], in data set [4], in [6] and in data set [8] was “Active” in each case.
